In experiment [1] the target is T1, Protein deacetylase HDAC6 (Homo sapiens, UniProt Q9UBN7).
T1 sequence (Q9UBN7 whole entry): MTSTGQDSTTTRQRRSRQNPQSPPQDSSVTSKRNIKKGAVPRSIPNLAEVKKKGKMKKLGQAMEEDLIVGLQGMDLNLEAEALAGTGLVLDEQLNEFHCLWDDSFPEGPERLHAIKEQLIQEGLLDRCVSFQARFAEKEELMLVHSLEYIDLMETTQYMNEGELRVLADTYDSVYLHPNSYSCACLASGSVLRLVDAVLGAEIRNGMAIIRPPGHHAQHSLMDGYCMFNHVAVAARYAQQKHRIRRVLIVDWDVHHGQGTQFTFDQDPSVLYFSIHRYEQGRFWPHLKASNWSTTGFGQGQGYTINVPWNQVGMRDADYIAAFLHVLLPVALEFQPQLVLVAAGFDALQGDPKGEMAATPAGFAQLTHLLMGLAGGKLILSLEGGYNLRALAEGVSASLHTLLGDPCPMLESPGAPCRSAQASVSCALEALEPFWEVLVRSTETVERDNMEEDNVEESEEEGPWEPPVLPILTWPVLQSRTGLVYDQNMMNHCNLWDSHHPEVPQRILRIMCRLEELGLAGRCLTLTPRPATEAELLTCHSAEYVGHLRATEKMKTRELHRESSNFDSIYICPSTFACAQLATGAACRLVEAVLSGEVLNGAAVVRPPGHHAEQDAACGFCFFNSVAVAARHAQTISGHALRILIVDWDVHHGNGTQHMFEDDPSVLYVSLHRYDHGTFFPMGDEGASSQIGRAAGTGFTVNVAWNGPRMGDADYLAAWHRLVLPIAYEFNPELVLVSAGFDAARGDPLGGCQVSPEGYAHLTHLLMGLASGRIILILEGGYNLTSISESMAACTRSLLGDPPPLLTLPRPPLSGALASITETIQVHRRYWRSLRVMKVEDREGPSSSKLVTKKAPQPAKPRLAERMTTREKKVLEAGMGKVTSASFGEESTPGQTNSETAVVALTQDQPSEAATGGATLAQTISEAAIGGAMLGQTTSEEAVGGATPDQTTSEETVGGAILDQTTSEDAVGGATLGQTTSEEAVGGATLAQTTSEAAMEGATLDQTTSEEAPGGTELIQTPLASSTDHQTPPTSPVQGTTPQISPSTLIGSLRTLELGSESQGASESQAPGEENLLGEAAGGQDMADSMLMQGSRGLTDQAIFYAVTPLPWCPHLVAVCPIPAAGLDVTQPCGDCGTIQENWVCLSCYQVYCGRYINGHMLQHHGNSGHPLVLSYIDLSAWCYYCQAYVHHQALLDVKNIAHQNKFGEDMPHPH
The experiment in a line: Inhibition of human recombinant HDAC6 using Boc-lys(Ac)-AMC as substrate preincubated for 20 mins with substrate measured after 60 mins by fluorescence analysis.

In a further experiment the target is Histone deacetylase 1 (Homo sapiens, UniProt Q13547). Briefly: Inhibition of human recombinant HDAC1 using Boc-lys(Ac)-AMC as substrate preincubated for 20 mins with substrate measured after 60 mins by fluorescence analysis.
Chain of Histone deacetylase 1 (Q13547 whole entry): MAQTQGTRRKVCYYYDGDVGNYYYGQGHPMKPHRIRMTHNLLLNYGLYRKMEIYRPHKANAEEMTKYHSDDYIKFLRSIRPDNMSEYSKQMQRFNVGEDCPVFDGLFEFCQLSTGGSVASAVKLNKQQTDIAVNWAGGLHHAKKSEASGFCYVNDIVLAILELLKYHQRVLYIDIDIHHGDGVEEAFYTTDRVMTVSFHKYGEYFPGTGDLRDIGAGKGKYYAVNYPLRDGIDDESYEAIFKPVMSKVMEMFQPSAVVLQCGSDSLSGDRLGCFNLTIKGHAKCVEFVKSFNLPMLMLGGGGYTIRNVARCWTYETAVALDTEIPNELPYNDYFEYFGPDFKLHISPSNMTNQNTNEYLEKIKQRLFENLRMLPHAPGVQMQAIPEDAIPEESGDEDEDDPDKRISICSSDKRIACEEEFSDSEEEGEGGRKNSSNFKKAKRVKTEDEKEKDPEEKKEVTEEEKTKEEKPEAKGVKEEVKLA
The target of experiment [2] is T2, Histone deacetylase-like amidohydrolase (Alcaligenes sp. (strain DSM 11172) (Bordetella sp. (strain FB188))) (UniProt Q70I53).
T2 sequence (whole entry): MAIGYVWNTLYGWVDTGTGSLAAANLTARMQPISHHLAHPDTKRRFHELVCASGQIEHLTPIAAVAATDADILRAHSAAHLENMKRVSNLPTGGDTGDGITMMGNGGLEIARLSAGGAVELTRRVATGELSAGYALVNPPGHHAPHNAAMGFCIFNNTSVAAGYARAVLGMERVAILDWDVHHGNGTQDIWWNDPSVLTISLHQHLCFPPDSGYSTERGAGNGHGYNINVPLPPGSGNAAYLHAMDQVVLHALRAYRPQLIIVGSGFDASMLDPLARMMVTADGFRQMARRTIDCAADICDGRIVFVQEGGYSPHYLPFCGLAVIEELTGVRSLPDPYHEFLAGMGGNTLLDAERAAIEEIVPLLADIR
Briefly: Inhibition of Bordetella sp. (strain FB188) N-terminus His-tagged HDAH expressed in Escherichia coli BL21 (DE3) up to 100 uM. The following applies: Alcaligenaceae bacterium FB188. In a few lines: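 Recombinant N-terminal His6-tagged HDAH from Bordetella strain FB188, expressed in E. coli BL21, purified on zinc-loaded His-Trap column, eluted with 500 mM imidazole, dialyzed into assay buffer (>98% pure by SDS-PAGE). Tested directly against compounds; thiols generated in situ from disulfides with TCEP.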

The target in experiment [3] is DNA (cytosine-5)-methyltransferase 1 (Homo sapiens, UniProt P26358). Briefly: Inhibition of full length N-terminal His6-tagged human DNMT1 at 120 uM after 1 hr by fluorescence analysis. In a few lines: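 Baculovirus-expressed DNMT1 (80 nM final) with SAM (10 μM final) and hemimethylated hairpin oligo (125 nM final) in MOPS buffer pH 6.5 with 1 mM DTT, 1 h room temperature. Stopped with Gla1 plus 125 μM SAH, developed 7 h; fluorescence Ex 485/Em 520 nm. Thiols made in situ by TCEP reduction; no SAM as full-inhibition control.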
Chain of DNA (cytosine-5)-methyltransferase 1 (P26358 whole entry): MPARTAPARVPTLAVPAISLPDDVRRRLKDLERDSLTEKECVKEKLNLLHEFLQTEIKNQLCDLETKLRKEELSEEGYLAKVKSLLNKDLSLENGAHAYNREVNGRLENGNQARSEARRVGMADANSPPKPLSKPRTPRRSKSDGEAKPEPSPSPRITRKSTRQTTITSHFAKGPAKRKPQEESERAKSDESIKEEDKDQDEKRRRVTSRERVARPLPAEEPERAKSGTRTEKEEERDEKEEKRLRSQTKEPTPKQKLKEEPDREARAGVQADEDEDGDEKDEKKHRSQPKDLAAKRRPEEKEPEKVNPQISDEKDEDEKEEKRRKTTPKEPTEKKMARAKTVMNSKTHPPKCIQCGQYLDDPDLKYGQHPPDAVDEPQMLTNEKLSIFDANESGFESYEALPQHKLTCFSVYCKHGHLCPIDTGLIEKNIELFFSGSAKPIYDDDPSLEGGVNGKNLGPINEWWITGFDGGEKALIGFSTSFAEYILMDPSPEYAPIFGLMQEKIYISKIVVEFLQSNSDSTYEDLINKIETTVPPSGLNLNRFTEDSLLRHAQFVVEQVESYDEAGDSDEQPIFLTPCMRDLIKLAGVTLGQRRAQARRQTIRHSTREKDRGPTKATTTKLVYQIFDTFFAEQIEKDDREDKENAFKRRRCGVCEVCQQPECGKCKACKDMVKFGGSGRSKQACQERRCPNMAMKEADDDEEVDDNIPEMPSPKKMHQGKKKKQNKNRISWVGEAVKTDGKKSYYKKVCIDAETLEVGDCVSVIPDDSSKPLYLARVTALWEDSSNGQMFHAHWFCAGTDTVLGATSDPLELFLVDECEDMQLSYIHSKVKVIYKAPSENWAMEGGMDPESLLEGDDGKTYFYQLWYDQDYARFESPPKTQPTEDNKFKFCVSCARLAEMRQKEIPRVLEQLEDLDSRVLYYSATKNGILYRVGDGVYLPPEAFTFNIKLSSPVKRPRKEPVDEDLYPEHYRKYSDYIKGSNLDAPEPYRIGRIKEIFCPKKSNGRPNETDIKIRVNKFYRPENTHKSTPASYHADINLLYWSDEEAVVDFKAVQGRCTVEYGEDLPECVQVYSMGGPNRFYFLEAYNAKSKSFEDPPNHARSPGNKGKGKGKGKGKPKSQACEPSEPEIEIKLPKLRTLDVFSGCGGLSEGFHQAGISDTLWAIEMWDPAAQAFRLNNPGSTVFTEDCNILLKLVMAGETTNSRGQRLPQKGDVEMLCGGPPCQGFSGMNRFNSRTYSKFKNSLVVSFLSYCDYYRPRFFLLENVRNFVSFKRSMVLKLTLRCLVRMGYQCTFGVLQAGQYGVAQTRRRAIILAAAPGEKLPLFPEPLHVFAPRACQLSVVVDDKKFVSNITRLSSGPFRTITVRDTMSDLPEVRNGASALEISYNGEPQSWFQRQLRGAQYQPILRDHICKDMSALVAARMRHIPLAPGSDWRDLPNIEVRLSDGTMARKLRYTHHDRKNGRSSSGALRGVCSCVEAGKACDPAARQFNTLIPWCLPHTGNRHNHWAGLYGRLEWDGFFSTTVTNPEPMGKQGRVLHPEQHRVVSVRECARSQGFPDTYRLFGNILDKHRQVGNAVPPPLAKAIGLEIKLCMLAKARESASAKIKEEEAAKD

Among the data in ChEMBL document CHEMBL2046381, “Defining the mechanism of action and enzymatic selectivity of psammaplin A against its epigenetic targets” (J Med Chem, 2012) are IC50 and inhibition values, retold here.

pIC50: −log10 of the molar value. The source made the active and inactive calls.

The term pIC50 denotes the IC50 on a negative log10 scale, so that one unit is a factor of ten. For `COc1ccc(C/C(=N\N)C(=O)NCCSSCCNC(=O)/C(Cc2ccc(OC)c(Br)c2)=N/N)cc1Br`, the pIC50 in experiment [1] is < 4.30; on Histone deacetylase 1, 5.52. In experiment [2], the inhibition entry was “inactive”.

For `CN(C)c1ccc(C/C(=N\O)C(=O)NCCS)cc1Br`, the values for the pIC50 (in experiment [1]; on Histone deacetylase 1) were 6.15 and 8.40, respectively. Also, the inhibition result in experiment [2] and in experiment [3] was “inactive” each time.

In the case of `COc1ccc(C/C(=N\O)C(=O)NCCSSCCNC(=O)/C(Cc2ccc(OC)c(OC)c2)=N/O)cc1OC`, the inhibition result in experiment [2] was “inactive”.

With `COc1ccc(CC(=O)C(=O)NCCSSCCNC(=O)C(=O)Cc2ccc(OC)c(Br)c2)cc1Br`, the values for the pIC50 (in experiment [1]; on Histone deacetylase 1) were 5.10 and 5.05, respectively. The inhibition entry in experiment [2] is “inactive”.

Regarding `COc1ccc(C/C(=N\O)C(=O)NCCSSCCNC(=O)/C(Cc2ccc(OC)c(Br)c2)=N/O)cc1Br`, the negative-log IC50 (pIC50) in experiment [1] was 5.70; on Histone deacetylase 1 it was 7.37.

Regarding `COc1ccc(C/C(=N\N)C(=O)NCCS)cc1Br`, the figures for the pIC50 (in experiment [1]; at Histone deacetylase 1) were 6.49 and 8.22, respectively. Besides, the inhibition result in experiment [2] was “inactive”.

Regarding `COc1cc(C/C(=N\O)C(=O)NCCS)cc(I)c1OC`, the pIC50 in experiment [1] was 6.57; at Histone deacetylase 1 it was 9.00. For the same molecule, the inhibition result in experiment [2] and in experiment [3] was “inactive” each time.

In the case of `COc1ccc(C/C(=N\N)C(=O)NCCSC)cc1Br`, the negative-log IC50 (pIC50) in experiment [1] was < 4.30; at Histone deacetylase 1 it was 4.90. Further, the inhibition result in experiment [2] was “inactive”.

`O=C(NCCS)/C(Cc1cc(Br)cc([N+](=O)[O-])c1)=N/O`: the pIC50 is 6.13 in experiment [1] and 8.30 at Histone deacetylase 1. Further, the inhibition entry in experiment [2] and in experiment [3] was “inactive” each time.

As for `CN(C)c1ccc(C/C(=N\O)C(=O)NCCSSCCNC(=O)/C(Cc2ccc(N(C)C)c(Br)c2)=N/O)cc1Br`, the inhibition result in experiment [2] was “inactive”.

For the molecule `O=C(NCCS)/C(Cc1cc(Br)c(O)c(Br)c1)=N/O`, the results for the pIC50 (in experiment [1]; at Histone deacetylase 1) were 6.10 and 9.70, respectively. In addition, the inhibition result in experiment [2] and in experiment [3] was “inactive” each time.

Regarding `CO/N=C(\Cc1ccc(OC)c(Br)c1)C(=O)NCCS`, the pIC50 is 5.57 in experiment [1] and 7.82 on Histone deacetylase 1. Moreover, the inhibition entry in experiment [2] and in experiment [3] was “inactive” in each case.

For the molecule `CO/N=C(\Cc1ccc(OC)c(Br)c1)C(=O)NCCSC`, the pIC50 (in experiment [1]; at Histone deacetylase 1) was < 4.30 throughout. Moreover, in experiment [2], the inhibition result is “inactive”.

Consider `O=C(CCc1ccc(O)c(Br)c1)NCCSSCCNC(=O)CCc1ccc(O)c(Br)c1`, for which the values for the pIC50 (in experiment [1]; at Histone deacetylase 1) were 4.69 and < 4.30, respectively. Also, the inhibition entry in experiment [2] is “inactive”.

As to `COc1cc(C/C(=N\O)C(=O)NCCSSCCNC(=O)/C(Cc2ccc(SC)c(OC)c2)=N/O)ccc1SC`, the inhibition entry in experiment [2] was “inactive”.

Turning to `O=C(NCCSSCCNC(=O)/C(Cc1cc(Br)c(O)c(Br)c1)=N/O)/C(Cc1cc(Br)c(O)c(Br)c1)=N/O`, the inhibition result in experiment [2] is “inactive”.

Consider `CO/N=C(\Cc1ccc(OC)c(Br)c1)C(=O)NCCSSCCNC(=O)/C(Cc1ccc(OC)c(Br)c1)=N/OC`, for which the pIC50 in experiment [1] is < 4.30; on Histone deacetylase 1, 6.66. Moreover, in experiment [2], the inhibition result is “inactive”.

Consider `CSc1ccc(C/C(=N\O)C(=O)NCCSSCCNC(=O)/C(Cc2ccc(SC)cc2)=N/O)cc1`, for which the inhibition entry in experiment [2] is “inactive”.

As for `O=C(NCCSSCCNC(=O)/C(Cc1ccc(F)cc1)=N/O)/C(Cc1ccc(F)cc1)=N/O`, the inhibition result in experiment [2] was “inactive”.

As to `COc1cc(C/C(=N\O)C(=O)NCCS)ccc1SC`, the pIC50 was 5.85 in experiment [1] and 9.22 at Histone deacetylase 1. Also, the inhibition result in experiment [2] was “inactive”.

With `O=C(NCCSSCCNC(=O)/C(Cc1cccc([N+](=O)[O-])c1)=N/O)/C(Cc1cccc([N+](=O)[O-])c1)=N/O`, in experiment [2], the inhibition result is “inactive”.

With `COc1ccc(C/C(=N\O)C(=O)NCCS)cc1OC`, the pIC50 in experiment [1] was 5.57; at Histone deacetylase 1 it was 8.52. The inhibition entry in experiment [2] and in experiment [3] was “inactive” each time.

`COc1ccc(C/C(=N\O)C(=O)NCCS)cc1I`: the negative-log IC50 (pIC50) is 6.62 in experiment [1] and 9.00 on Histone deacetylase 1. The inhibition entry in experiment [2] and in experiment [3] was “inactive” in each case.

`O=C(NCCCCCCNC(=O)/C(Cc1ccc(O)c(Br)c1)=N/O)/C(Cc1ccc(O)c(Br)c1)=N/O`: the inhibition result in experiment [2] and in experiment [3] was “inactive” throughout.

Take `COc1ccc(CC(=O)C(=O)NCCS)cc1Br`: the pIC50 in experiment [1] is 6.60; at Histone deacetylase 1 it was 5.96. The inhibition result in experiment [2] was “inactive”.

Regarding `CSc1ccc(C/C(=N\O)C(=O)NCCS)cc1Br`, the negative logarithm of the IC50 (pIC50) in experiment [1] is 6.72; at Histone deacetylase 1 it was 9.32. In addition, the inhibition entry in experiment [2] and in experiment [3] was “inactive” in each case.

As for `CSc1ccc(C/C(=N\O)C(=O)NCCS)cc1`, the pIC50 in experiment [1] is 5.89; on Histone deacetylase 1, 8.70. For the same molecule, the inhibition result in experiment [2] and in experiment [3] was “inactive” each time.

On to `O=C(NCCS)/C(Cc1ccc(F)cc1)=N/O`, for which the pIC50 was 5.54 in experiment [1] and 8.15 at Histone deacetylase 1. For the same molecule, the inhibition entry in experiment [2] and in experiment [3] was “inactive” in each case.

For `O=C(NCCCSCCNC(=O)/C(Cc1ccc(O)c(Br)c1)=N/O)/C(Cc1ccc(O)c(Br)c1)=N/O`, the inhibition result in experiment [2] and in experiment [3] was “inactive” in each case.

`O=C(NCCSSCCNC(=O)/C(Cc1cc(Br)cc([N+](=O)[O-])c1)=N/O)/C(Cc1cc(Br)cc([N+](=O)[O-])c1)=N/O`: the inhibition result in experiment [2] was “inactive”.

On to `CSc1ccc(C/C(=N\O)C(=O)NCCSSCCNC(=O)/C(Cc2ccc(SC)c(Br)c2)=N/O)cc1Br`, for which the inhibition entry in experiment [2] is “inactive”.

For the molecule `COc1cc(C/C(=N\O)C(=O)NCCSSCCNC(=O)/C(Cc2cc(I)c(OC)c(OC)c2)=N/O)cc(I)c1OC`, the inhibition entry in experiment [2] was “inactive”.

`O=C(NCCSSCCNC(=O)/C(Cc1ccc(O)cc1)=N/O)/C(Cc1ccc(O)cc1)=N/O`: the inhibition result in experiment [2] was “inactive”.

For the molecule `CN(C)c1ccc(C/C(=N\O)C(=O)NCCSSCCNC(=O)/C(Cc2ccc(N(C)C)cc2)=N/O)cc1`, the inhibition entry in experiment [2] is “inactive”.

As to `COc1ccc(C/C(=N\O)C(=O)NCCSSCCNC(=O)/C(Cc2ccc(OC)c(I)c2)=N/O)cc1I`, the inhibition result in experiment [2] was “inactive”.

`COc1ccc(C/C(=N\O)C(=O)NCCSC)cc1Br`: the pIC50 in experiment [1] was < 4.30; on Histone deacetylase 1 it was 4.63.

As to `COc1ccc(CC(=O)C(=O)NCCSC)cc1Br`, the pIC50 (in experiment [1]; at Histone deacetylase 1) was < 4.30 throughout. Further, the inhibition result in experiment [2] was “inactive”.
